Source: PubChem
Only some compounds are listed: those with a hit (about 2.8% of all), similar ones and a draw of the others.
JMJD2C inh – inhibitors of GASC-1 histone demethylase, primary screen, biochemical, fluorescence, DELFIA europium; GST-JMJD2C(1-420) H3K9me3 demethylation; inhibition, % at 2.35 µM; 330,000 compounds, 0.069% hits;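 active = more than half of a compound's replicate wells show inhibition beyond 50%, single wells judged on their own value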;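 also: signal counts dimethyl H3K9 product captured on neutravidin plate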
NR3A LBD binder – binders of NR3A ligand-binding domain, primary screen, biophysical, differential scanning fluorimetry, uHTS. Glutamate receptor ionotropic, NMDA 3A (GRIN3A) ligand-binding domain. NR3A LBD differential scanning fluorimetry, Tm shift; 0% = protein alone, 100% = glycine-bound protein. Tm shift relative to glycine control, % at 25 µM. 340,000 compounds, 2.5% hits. AID 1259313, 2017;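 active = melting temperature shift of at least 10% of the positive control shift, at one fixed dose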
Rtt109 HAT inh – inhibitors of C. albicans Rtt109/Vps75 HAT, primary screen, biochemical, ThioGlo CoA-SH fluorescence, plate reader; Histone acetyltransferase RTT109 (Candida albicans (strain SC5314 / ATCC MYA-2876)), …; purified Rtt109/Vps75, 4 h; 330,000 compounds, 0.16% hits; inhibition, % at 34.9 µM;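 active = inhibition of at least 50% in every replicate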
Target sequence (Q5AAJ8 whole entry, looked up): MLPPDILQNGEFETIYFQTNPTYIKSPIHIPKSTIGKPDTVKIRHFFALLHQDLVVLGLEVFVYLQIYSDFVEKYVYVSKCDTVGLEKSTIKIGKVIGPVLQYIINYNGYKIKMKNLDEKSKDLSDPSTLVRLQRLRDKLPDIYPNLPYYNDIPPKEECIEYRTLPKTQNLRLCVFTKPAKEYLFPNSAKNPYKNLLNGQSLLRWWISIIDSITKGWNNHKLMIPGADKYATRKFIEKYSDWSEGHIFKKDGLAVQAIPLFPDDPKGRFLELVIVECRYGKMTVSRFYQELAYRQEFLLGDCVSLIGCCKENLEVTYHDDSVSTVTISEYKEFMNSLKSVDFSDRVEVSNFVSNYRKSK
T cell HTS – modulators of CD8 T cell-vesicle binding, primary screen, mouse 2C CD8+ T cells, flow cytometry; response (vesicle binding), % at 7 µM; 330,000 compounds, 0.068% hits; AID 2052, 2009; 2C CD8+ T cell-vesicle binding; stronger effect = lower value;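 active = response, share of CD8 T cells binding vesicles, and their 90th percentile fluorescence all below set limits, cut at about 80% in these data, passing the limit was not always enough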;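 also: values below 100% mean blocked vesicle binding to the CD8+ T cells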
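material = purified 2C TCR transgenic mouse naive CD8+ T cells | controls = Unloaded micro-vesicles (low), QL9 vesicles with 0.7% DMSO (high) | detection = cytometric PE anti-B7-1 and Alexa647 anti-CD8 signals after 1% paraformaldehyde fixation | incubation = binding step 1.5 h, 37 °C, antibody labelling 20 min, ice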
Of the large screens only hits and unclear results are named; the others gave an inactive call.

CCOCCCNC(=O)C1c2cc(OC)c(OC)cc2C(=O)N2CCCCC12 (stereo not drawn)	none
Cc1c(N=Cc2c(O)n(Cc3ccccc3)c(=O)[nH]c2=O)c(=O)n(-c2ccccc2)n1C	none (no result: Rtt109 HAT inh)
c1ccc(C2OCCN3CCCCC23)cc1 (stereo not drawn)	NR3A LBD binder 11 (no result: JMJD2C inh)
CCN(CC)C(=O)c1ccc(NC(=O)C2=C(C)OCCS2)cc1	none
N=C1c2ccccc2CN1NC(=O)c1ccccc1	Rtt109 HAT inh 51
CC(C)(C)C(=O)OC[N+](C)(C)CCOC(=O)C(O)(c1ccccc1)C1CCCC1 (stereo not drawn)	none
Cc1cc(C)cc(N2C(=O)NC(=O)/C(=C\C=C\c3ccco3)C2=O)c1	NR3A LBD binder 12
Cc1ccc2c(c1)C1C[N+](C)(CC(=O)c3ccc(Cl)cc3Cl)CCC1N2C(=O)c1ccc(F)cc1 (stereo not drawn)	Rtt109 HAT inh 57
CCCNC(=O)N1[C@H]2CC[C@@H]1C(C(=O)OC)=C(c1ccc(Cl)c(C(F)(F)F)c1)C2	NR3A LBD binder 24
COc1cc2c(c(OC)c1OC)-c1ccc(O)cc1[C@@H](NC(C)=O)CC2	none
COC(=O)C1=C(c2ccc(Cl)c(C(F)(F)F)c2)C[C@@H]2CC[C@H]1N2C(=O)NCC1CC1	none
Oc1cc(O)cc(/C=C/c2ccc(O)cc2O)c1	NR3A LBD binder 11
Oc1cccc2nc3ccccc3nc12	none
C=CCn1c(C)c(C=C2C(=O)NC(=O)NC2=O)c2ccccc21	JMJD2C inh 50 (no result: Rtt109 HAT inh)
Cc1ccc(OP(=O)(NCc2ccccc2)Oc2ccc(C)cc2)cc1	NR3A LBD binder 13
CSc1ncc(/C=C2/C(=O)NC(=O)N(c3ccc(Cl)cc3)C2=O)cn1	Rtt109 HAT inh 64 (no result: JMJD2C inh, T cell HTS)
O=C(N/N=C1/CN2CCC1CC2)c1cc2ccccc2cc1O	none
COc1ccc(-c2cc(=NCCCCCC(=O)O)c3cc(C)ccc3o2)cc1	none (no result: T cell HTS)
C/C=C1/C[N+]2(C)CCC34C(=C(C=O)[C@H]1C[C@@H]32)Nc1ccccc14 (stereo partly drawn)	none (no result: JMJD2C inh)
CCN1CCN(Cc2ccccc2C)CC1	NR3A LBD binder 40
Cc1noc(C)c1C(=O)N1CCC2(CC1)OCCO2	none
CCn1c(=O)n(CC(=O)N2CCC3(CC2)OCCO3)c(=O)c2ccccc21	NR3A LBD binder 14
C[C@]12CCC3C(CC[C@H]4C[C@@H](O)CC[C@]34C)C1CC[C@@H]2N (stereo partly drawn)	none
Nc1c(C(=O)NCCc2ccccc2)c2nc3ccccc3nc2n1CCN1CCOCC1	NR3A LBD binder 12
CC(C)c1onc(C(=O)N2CCC3(CC2)OCCO3)c1[N+](=O)[O-]	NR3A LBD binder 16
O=C(NC1CCCCC1)[C@@H]1CC=C[C@@H]2CCN(Cc3ccccc3)C(=O)[C@@H]21	none
CCC(C)NC(=O)c1c(N)n(Cc2ccc3c(c2)OCO3)c2nc3ccccc3nc12 (stereo not drawn)	NR3A LBD binder 15
Cc1ccc(NP(=O)(Oc2ccccc2)Oc2ccccc2)cc1	none (no result: JMJD2C inh, T cell HTS)
CCc1ccccc1NC(=O)N1C[C@H]2C[C@@H](C1)c1cccc(=O)n1C2	none
CCN(CC)c1ccc(/C=C2\C(=O)NC(=O)N(Cc3ccco3)C2=O)cc1	JMJD2C inh inconclusive, NR3A LBD binder 24
C=CCN1C(=O)NC(=O)C(CCc2ccncc2)(CCc2ccncc2)C1=O	none
O=C1NC(=O)N(Cc2ccc(F)cc2)C(=O)/C1=C\C=C\c1ccco1	JMJD2C inh 69
CN1CCN(c2ccc(C=O)cc2)CC1	JMJD2C inh 59
CCCCc1ccc(NC2=NCCCS2)cc1	none
CCOC(=O)C(NC(C)=O)C(OC(C)=O)c1cccc(N(CCCl)CCCl)c1 (stereo not drawn)	none
Cc1c2ccncc2c(C)c2c1[nH]c1ccccc12	none
Cc1c(N=Nc2c(O)n(Cc3ccccc3)c(=O)[nH]c2=O)c(=O)n(-c2ccccc2)n1C	NR3A LBD binder 15
CC1C(c2ccccc2)OCCN1C (stereo not drawn)	NR3A LBD binder 11 (no result: JMJD2C inh, T cell HTS)
COC(=O)C1=C(c2ccc(OCc3ccccc3)cc2)C[C@@H]2CC[C@H]1N2C(=O)NCCCc1ccccc1	none (no result: JMJD2C inh)
COC(=O)C1=C(C(=O)OC)C2OC1c1cc3ccccc3cc12	none (no result: JMJD2C inh, T cell HTS)
CC1=CC(=C2C(=O)NC(=O)NC2=O)C=C(C(F)(F)F)N1C(C)C	none
O=c1[nH]c(=O)n(Cc2ccccc2)c(O)c1/C=C1\C=Nc2ccccc21	NR3A LBD binder 10
Cc1ccc(-n2c(CNCc3ccc(F)cc3)nc3ccccc3c2=O)cc1	none
NS(=O)(=O)c1ccc(N=Nc2c(O)[nH]c(=S)[nH]c2=O)cc1	none
Cc1cccc(NP(=O)(Oc2ccccc2F)Oc2ccccc2F)c1C	NR3A LBD binder 24
O=C(Nc1cccc(Cl)c1)OC1CN2CCC1CC2 (stereo not drawn)	NR3A LBD binder 42
CN1C(=O)C(Cc2ccc(OCc3ccccc3)cc2)C(=O)N(C)C1=O	JMJD2C inh 50
Nc1c(C(=O)OCc2ccccc2)c2nc3ccccc3nc2n1Cc1cccs1	NR3A LBD binder 14
Cc1nc(CCl)cc(=O)[nH]1	none
C[C@H]1[C@@H](c2ccccc2)O[C@@H](c2ccccc2Br)N1C	none
Cc1ccc(-n2c(O)c(C=NCc3ccco3)c(=O)[nH]c2=S)cc1C	none
O=C(Nc1ccc(Cl)cc1)N1CC2CC(C1)c1cccc(=O)n1C2 (stereo not drawn)	NR3A LBD binder 11
CCC1C(c2ccccc2)NC(c2ccccc2)CC1(O)c1ccc(F)cc1 (stereo not drawn)	none
O=c1[nH]c(=S)[nH]c(O)c1N=Nc1cc(S(=O)(=O)Nc2ccc(Cl)cc2)ccc1Cl	NR3A LBD binder 13
O=C(c1cc(C(=O)NCc2ccccc2)c(=O)n(Cc2ccccc2)c1)c1cc(Cl)ccc1O	NR3A LBD binder 13
CSc1ncc(/C=C2/C(=O)NC(=O)N(c3ccc(C)cc3)C2=O)cn1	none
C=CCn1c(O)c(C(C)=Nc2cccc(C(=O)O)c2)c(=O)[nH]c1=O	none
O=C1NC(=O)C(=Cc2cc3c(cc2[N+](=O)[O-])OCO3)C(=O)N1	Rtt109 HAT inh 74
O=C(Nc1ccc(C(F)(F)F)cc1)c1cccn(Cc2ccc3c(c2)OC(F)(F)O3)c1=O	NR3A LBD binder 25
COC1C(OC(=O)c2ccc(C)[nH]2)C(O)C(Oc2ccc3c(O)c(NC(=O)c4ccc(O)c(CC=C(C)C)c4)c(=O)oc3c2Cl)OC1(C)C (stereo not drawn)	NR3A LBD binder 20 (no result: JMJD2C inh)
